Test results as given in paper PMC4038343 (Biochemistry, 2014).
“Also recorded” adds a separate entry of the source. Square brackets hold non-standard residues; d marks the D form. Ends that are not written are not given here.

B1: V domain of the receptor for advanced glycation end products (RAGE) (domain or fragment)
chain: QNITARIGEPLVLKCKGAPKKPPQRLEWKLNTGRTEAWKVLSPQGGGPWDSVARVLPNGSLFLPAVGIQDEGIFRCQAMNRNGKETKSNYRVRVYQIPGKPE

Columns and labels:
[1] = target: T1, V domain of RAGE (Homo sapiens, UniProt Q15109); assay: Binding of arginine to the V domain; conditions: method not stated
[2] = target: T1, V domain of RAGE; assay: NMR solution structure of MG-H1–V domain complex; format: binding
Outline: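 Samples of 500 μM [U-13C,15N] V domain, free and with 1 mM unlabeled hydroimidazolone ligand, in pH 6.5 phosphate, 100 mM NaCl, 0.02% NaN3, 90% H2O/10% D2O. 3D 15N- and 13C-edited and 15N-edited/13C-filtered NOESY-HSQC. CYANA calculation: 986 intramolecular and five intermolecular distance restraints (intermolecular upper limits 6 Å), 150 TALOS torsion pairs, 38 H-bond restraints, one disulfide. 20 best structures kept.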

[3] = target: T1, V domain of RAGE; assay: ELISA-based competition with MGO-BSA for the V domain; format: binding; conditions: 1 μM V domain
[4] = tested on: RAGE; conditions: cited from earlier work
[5] = tested on: JNK phosphorylation (p-JNK) in A549 cells, effector of RAGE signaling; assay: JNK phosphorylation in A549 cells, Western blot; format: cell-based, human; conditions: 200 nM (12 μg/mL) MGO-BSA, 7 min, vs unmodified BSA
[6] = target: T1, V domain of RAGE; assay: Fluorescence titration, native tryptophan fluorescence of wild-type V domain; format: binding; conditions: pH 6.5, 25 °C
Outline: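 Wild-type RAGE V domain: expressed in E. coli BL21(DE3) Codon+, purified on Ni-NTA, His tag removed by thrombin. 100 nM protein in 10 mM phosphate pH 6.5 with 100 mM NaCl, at 25 °C in a stirred cuvette. Test compound titrated from 5 nM to 10 μM in 11 steps. Tryptophan emission excited at 295 nm, reference titrations subtracted, dilution-corrected. Kd from single-site binding isotherm fit.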

[7] = target: B1; assay: other fluorescence titration
[8] = target: methylglyoxal-modified bovine serum albumin (bovine, UniProt P02769 25-607, methylglyoxal-modified, contains hydroimidazolones; sites and number not stated); assay: ELISA
Sequence of methylglyoxal-modified bovine serum albumin (P02769 25-607): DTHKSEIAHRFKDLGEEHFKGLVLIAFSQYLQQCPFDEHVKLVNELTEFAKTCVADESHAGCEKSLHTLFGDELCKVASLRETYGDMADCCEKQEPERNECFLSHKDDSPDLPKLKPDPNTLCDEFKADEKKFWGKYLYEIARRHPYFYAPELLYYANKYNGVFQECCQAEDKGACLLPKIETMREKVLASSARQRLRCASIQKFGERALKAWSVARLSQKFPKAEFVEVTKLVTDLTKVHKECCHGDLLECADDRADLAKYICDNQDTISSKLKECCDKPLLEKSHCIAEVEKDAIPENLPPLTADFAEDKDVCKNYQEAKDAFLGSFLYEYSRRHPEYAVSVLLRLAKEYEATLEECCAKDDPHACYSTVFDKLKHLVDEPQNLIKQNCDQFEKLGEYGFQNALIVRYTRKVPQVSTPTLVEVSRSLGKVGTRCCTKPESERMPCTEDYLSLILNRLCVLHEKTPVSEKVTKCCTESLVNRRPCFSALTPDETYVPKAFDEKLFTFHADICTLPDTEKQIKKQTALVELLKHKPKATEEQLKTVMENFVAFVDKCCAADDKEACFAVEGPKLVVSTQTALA

Molecule: N=C(N)NCCC[C@H](N)C(=O)O [arginine]
- binding to the V domain [1]: did not detect any binding

Molecule: CC1NC(NCCC[C@H](N)C(=O)O)=NC1=O (stereo partly drawn) [MG-H1, N^δ-(5-hydro-5-methyl-4-imidazolon-2-yl)ornithine]
- size of MG-H1 binding site ([2]; NMR solution structure of MG-H1–V domain complex): 80 Å^2
- blocking of MGO-BSA binding to the V domain [3]: can successfully block binding of MGO-BSA to the V domain

Molecule: CC1N=C(NCCCC(N)C(=O)O)NC1=O [(R)-epimer of MG-H1]
- stereospecific fit into the MG-H1–V domain binding site ([2]; NMR solution structure, ligand racemic mixture of (R)- and (S)-epimers): Only the (R)-epimer of MG-H1 can be fit into the MG-H1–V domain binding site

Molecule: CC(NCCCC[C@H](N)C(=O)O)C(=O)O (stereo partly drawn) [CEL, N^ε-carboxyethyl-lysine]
- binding to RAGE of free AGE adducts of lysine [4]: do not bind to RAGE

Molecule: MGO-BSA: methylglyoxal-modified bovine serum albumin, prepared according to the method of Ahmed et al.
- JNK phosphorylation [5]: increase in the level of phosphorylation of JNK; also recorded: increases JNK phosphorylation (p-JNK) relative to that with BSA alone

Molecule: N[C@@H](CCCNC1=NC(=O)CN1)C(=O)O [G-H1, N^δ-(5-hydro-4-imidazolon-2-yl)ornithine]
- affinity for the V domain (in words) [6]: comparable to that of the MG-Hs

Molecule: N[C@@H](CCCCNCC(=O)O)C(=O)O [CML, N^ε-carboxymethyl-lysine]
- binding to RAGE of free AGE adducts of lysine [4]: do not bind to RAGE

Molecule: CC1N=C(N)N(CCCC(N)C(=O)O)C1=O (stereo not drawn) [MG-H3, 5-(2-amino-4-hydro-4-methyl-5-imidazolon-1-yl)norvaline]
- blocking of MGO-BSA binding to the V domain [3]: can successfully block binding of MGO-BSA to the V domain

Molecule: CC1C(=O)N=C(N)N1CCCC(N)C(=O)O (stereo not drawn) [MG-H2, 5-(2-amino-5-hydro-5-methyl-4-imidazolon-1-yl)norvaline]
- blocking of MGO-BSA binding to the V domain [3]: can successfully block binding of MGO-BSA to the V domain

Molecule: ALT[MG‑H1]EYTG [ALT(MG-H1)EYTG, synthetic MG-H1-containing peptide]
- Kd [7]: 44 ± 6 nM

Molecule: B1
- binding result [8]: binds
